Published values collected from several papers.
Compare with care: the assays were run in different laboratories.
Organism: Staphylococcus aureus
Read-out: microbial growth

SMILES | assay | test system | conditions | MIC
CCCN/C(=N/C)c1ccc(NC(=O)c2ccc(C(=O)Nc3ccc(/C(=N\C)NCCC)cc3)cc2)cc1 |  |  |  | 16 µg/mL
CCn1cc(C(=O)O)c(=O)c2cc(F)c(N3CCNCC3)cc21 |  | MRSA |  | 250 µg/mL
O=C(O)CN1C(=O)/C(=C/c2ccc(-c3ccc(N(c4ccccc4)c4ccccc4)cc3)c3ccccc23)NC1=S | broth dilution | ATCC6538 |  | > 1000 µg/mL
c1ccc(NCc2ccc(Oc3ccccn3)cc2)cc1 |  |  |  | 1.8 µg/mL
C/C=C(\C)c1cc(O)c(C)c(OC(=O)c2c(C)cc(O)c(Cl)c2O)c1 |  | MRSA |  | 8 µg/mL
C=CCOc1c(C)c(O)c(C(=O)/C=C/c2ccccc2)c(OC)c1C | broth dilution | ATCC25923 |  | > 5000 µg/mL
C=CCn1c(-c2ccc(Cl)cc2)nc2ccc(C)cc21 | broth dilution | ATCC29213 MSSA |  | 32 µg/mL
Nc1nccc(Oc2ccc(NC(=O)c3c[nH]cc(-c4ccc(F)cc4)c3=O)cc2F)c1Cl |  | NCTC8325 |  | > 30 µM
Cc1ccc(C)n1-c1ccc(-c2nnco2)cc1 | broth dilution | ATCC11632 | 18 h | 2 µg/mL
Cc1ccc2nc(-c3cccc(O)c3)[nH]c2c1 | broth dilution | ATCC29213 MSSA |  | 32 µg/mL
O=C1NC(=S)N/C1=C\c1c2ccccc2c(-c2ccc(N(c3ccccc3)c3ccccc3)cc2)c2ccccc12 | broth dilution | ATCC6538 |  | > 1000 µg/mL
CN[C@H](CC(C)C)C(=O)N[C@H]1C(=O)N[C@@H](CC(N)=O)C(=O)N[C@H]2C(=O)N[C@H]3C(=O)N[C@H](C(=O)N[C@H](C(=O)O)c4cc(O)cc(O)c4-c4cc3ccc4O)[C@H](O)c3ccc(c(Cl)c3)Oc3cc2cc(c3O[C@@H]2O[C@H](CO)[C@@H](O)[C@H](O)[C@H]2O[C@H]2C[C@](C)(N)[C@H](O)[C@H](C)O2)Oc2ccc(cc2Cl)[C@H]1O | broth dilution | 6917 |  | 1 µg/mL
O=C(CCCCCC[P+](c1ccccc1)(c1ccccc1)c1ccccc1)Nc1cc(O)c(O)c(O)c1.[Br-] | broth dilution | ATCC43300 MRSA | 18 h | 32 µg/mL
CCCCCCC#Cc1cncc(-c2nnc(SCc3ccc([N+](=O)[O-])cc3)n2C)c1 |  | MRSA | drug-resistant strain | ≥ 20 µg/mL
COc1ccc(-c2ccc3c(N4CCOCC4)nc(N4C[C@@H](C)O[C@@H](C)C4)nc3n2)cc1CO |  | NCTC8325 |  | > 30 µM
C/C=C(\C)c1cc(OC(=O)c2c(C)c(Cl)c(O)c(Cl)c2O)c(C)c(O)c1C(=O)O | broth dilution | MRSA |  | 64 µg/mL
CC(C)/N=C(\N)c1ccc(NC(=O)c2ccc(C(=O)Nc3ccc(/C(N)=N/C(C)C)cc3)cc2)cc1 |  |  |  | 4 µg/mL
OCCn1cc(-c2cnc3nnn(Cc4ccc5ncccc5c4)c3n2)cn1 |  | NCTC8325 |  | > 30 µM
O=C(CCc1ccc(O)c(O)c1)NCCCCCCCC[P+](c1ccccc1)(c1ccccc1)c1ccccc1.[Br-] | broth dilution | ATCC43300 MRSA | 18 h | > 32 µg/mL
Cc1cnc(Nc2ccc(OCCN3CCCC3)cc2)nc1Nc1cccc(S(=O)(=O)NC(C)(C)C)c1 |  | NCTC8325 |  | > 30 µM

SMILES | assay | test system | conditions | MIC
CC(C)Oc1c(NC(=O)c2ccc(NC(=O)[C@H](CC(N)=O)NC(=O)c3ccc(NC(=O)c4ccc5c(c4)COC5=O)cc3)cc2)ccc(C(=O)Nc2ccc(C(=O)O)cc2)c1O |  | ATCC29213 |  | 1 µg/mL
COc1cc(/C=N\NC(=O)c2ccc(Br)cc2)ccc1OC(=O)c1cccs1 |  |  |  | > 128 µg/mL
O=[N+]([O-])c1ccc(-c2nc3ccccc3n2Cc2ccccc2)cc1 | broth dilution | ATCC29213 MSSA |  | 4 µg/mL
CNC(=O)CN1CCC(Oc2cc3c(Nc4cccc(Cl)c4F)ncnc3cc2OC)CC1 |  | NCTC8325 |  | > 30 µM
CO[C@H]1[C@H](O[C@H]([C@H]2O[C@@H](n3ccc(=O)[nH]c3=O)[C@H](O)[C@@H]2O)[C@H](NCCCNC(=O)[C@H](CC(C)C)NC(=O)[C@@H](NC(=O)N[C@H](C(=O)O)C(C)C)[C@@H]2CCNC(=N)N2)C(=O)O)O[C@H](CN)[C@H]1O |  | NEWMAN |  | > 80 µg/mL
Cc1cc(=O)[nH]n1C(=O)c1ccc(-n2c(C)ccc2C)cc1 | broth dilution | ATCC11632 | 18 h | 125 µg/mL
O=C(O)CN1C(=O)/C(=C/c2ccc(-c3ccc(N(c4ccccc4)c4ccccc4)cc3)cc2)SC1=S | broth dilution | ATCC6538 |  | 3.9 µg/mL
CC(C)Oc1c(NC(=O)c2ccc(NC(=O)[C@H](CC(N)=O)NC(=O)c3ccc(NC(=O)c4ccc(C#N)cc4)cc3)cc2)ccc(C(=O)O)c1O |  | ATCC29213 |  | > 64 µg/mL
O=C(Nc1ccc(F)cc1)c1ccccc1O | broth dilution | ATCC29213 |  | 32 µg/mL
CN(C)[C@@H]1C(O)=C(C(N)=O)C(=O)[C@@]2(O)C(O)=C3C(=O)c4c(O)cccc4[C@@](C)(O)[C@H]3C[C@@H]12 |  | ATCC43300 |  | 2 µg/mL
O=C(O)CN1C(=O)/C(=C/c2c3ccccc3c(-c3ccc(N(c4ccccc4)c4ccccc4)cc3)c3ccccc23)NC1=S | broth dilution | ATCC43300 |  | > 1000 µg/mL
CC(C)Oc1c(NC(=O)c2ccc(NC(=O)[C@H](CC(N)=O)NC(=O)c3ccc(CCNC(=O)c4ccc(C#N)cc4)cc3)cc2)ccc(C(=O)Nc2ccc(C(=O)O)cc2)c1O |  | ATCC29213 |  | > 64 µg/mL
C[n+]1c(/C=C/c2c[nH]c3ccccc23)cc(/C=C2\Sc3ccccc3N2CCCN2CCOCC2)c2ccccc21.[I-] | broth dilution | ATCCBAA44 |  | 8 µg/mL
CO[C@H]1C[C@@H]2CC[C@@H](C)[C@@](O)(O2)C(=O)C(=O)N2CCCC[C@H]2C(=O)O[C@H]([C@H](C)C[C@@H]2CC[C@@H](OCCO)[C@H](OC)C2)CC(=O)[C@H](C)/C=C(\C)[C@@H](O)[C@@H](OC)C(=O)[C@H](C)C[C@H](C)/C=C/C=C/C=C/1C |  | NCTC8325 |  | > 30 µM
CC[C@H]1OC(=O)[C@H](C)[C@@H](O[C@H]2C[C@@](C)(OC)[C@@H](O)[C@H](C)O2)[C@H](C)[C@@H](O[C@@H]2O[C@H](C)C[C@H](N(C)C)[C@H]2O)[C@](C)(O)C[C@@H](C)C(=O)[C@H](C)[C@@H](O)[C@]1(C)O | broth dilution | 25923 |  | 0.59 µM
CC(C)Oc1c(NC(=O)c2ccc(NC(=O)[C@H](CC(N)=O)NC(=O)c3ccc(NC(=O)c4ccc(C#N)nc4)cc3)cc2)ccc(C(=O)Nc2ccc(C(=O)O)cc2)c1O |  | ATCC29213 |  | 64 µg/mL
COc1cccc(OC)c1C(=O)N[C@@H]1C(=O)N2[C@@H]1SC(C)(C)[C@@H]2C(=O)O | broth dilution | 25923 |  | 3.13 µM
CO[C@H]1/C=C/O[C@@]2(C)Oc3c(C)c(O)c4c(O)c(c(/C=N/N5CCN(C)CC5)c(O)c4c3C2=O)NC(=O)/C(C)=C\C=C\[C@H](C)[C@H](O)[C@@H](C)[C@@H](O)[C@@H](C)[C@H](OC(C)=O)[C@@H]1C |  | NCTC8325 |  | 0.009 to 0.018 µM
CCOc1ccc(-c2nc3cc(-c4nc5cc(N6CCN(C)CC6)ccc5[nH]4)ccc3[nH]2)cc1 | broth dilution | 29213 | 24 h | 2 to 4 µg/mL
COc1cc2/c(=N/c3ccc(Br)cc3F)nc[nH]c2cc1OCC1CCN(C)CC1 |  | NCTC8325 |  | > 30 µM

SMILES | assay | test system | conditions | MIC
CC(C)Oc1c(NC(=O)c2ccc(NC(=O)[C@H](CC(N)=O)NC(=O)c3ccc(NC(=O)c4ccc(C#N)c(Cl)c4)cc3)cc2)ccc(C(=O)Nc2ccc(C(=O)O)cc2)c1O |  | ATCC29213 |  | < 0.03 µg/mL
CC(=O)NC[C@H]1CN(c2ccc(N3CCOCC3)c(F)c2)C(=O)O1 | broth dilution | MRSA NRS384 USA300 | drug-resistant strain | 2 µg/mL
COc1c(C)c(OC)c(C(=O)/C=C/c2ccccc2)c(OC)c1C | broth dilution | ATCC25923 |  | 5000 µg/mL
C[C@H]1c2cccc(O)c2C(=O)C2=C(O)[C@]3(O)C(=O)C(C(N)=O)=C(O)[C@@H](N(C)C)[C@@H]3[C@@H](O)[C@@H]21 |  |  | clinical isolate | 6.25 µg/mL
C/C(=C\c1ccc(C#N)cc1)C(=O)Nc1ccc(C(=O)N[C@@H](CC(N)=O)C(=O)Nc2ccc(C(=O)Nc3ccc(C(=O)Nc4ccc(C(=O)O)cc4)c(O)c3OCC(C)C)cc2)cc1 |  | ATCC29213 |  | 0.06 µg/mL
CSc1ccc(-c2nc3ccc(C)cc3n2Cc2ccccc2)cc1 | broth dilution | ATCC29213 MSSA |  | 128 µg/mL
C/C=C(\C)c1cc(OC(=O)c2c(O)c(C)c(O)c(Cl)c2/C(C)=C/C)c(C)c(O)c1C(=O)O | broth dilution | CCARM3090 |  | 64 µg/mL
CCOC(=O)/C(C#N)=C(\O)c1ccc(NC(=O)c2cccs2)cc1 |  |  |  | > 128 µg/mL
Cc1ccc2nc(-c3ccccc3Cl)[nH]c2c1 | broth dilution | ATCC29213 MSSA |  | 64 µg/mL
O=C1NC(=S)N/C1=C\c1ccc(-c2ccc(N(c3ccccc3)c3ccccc3)cc2)cc1 | broth dilution | ATCC43300 |  | > 1000 µg/mL
Cc1cccc(NCc2ccc(Oc3ccccn3)cc2)c1 |  |  |  | > 6.2 µg/mL
CC1=NN(CNC(=O)c2ccccn2)C(=O)C1=NNn1c(-c2ccccc2)nc2ccccc2c1=O | broth dilution |  | 24 h | 52 µM
Cc1ccc2nc(-c3ccco3)n(Cc3ccccc3)c2c1 | broth dilution | ATCC29213 MSSA |  | 128 µg/mL
C/C=C(\C)c1cc(O)c(C)c(OC(=O)c2c(C)c(Cl)c(O)c(Cl)c2O)c1 | broth dilution | MRSA |  | 4 µg/mL
Cc1ccc2nc(-c3ccc(Cl)cc3)[nH]c2c1 | broth dilution | ATCC29213 MSSA |  | 256 µg/mL
CC(C)(O/N=C(\C(=O)N[C@@H]1C(=O)N2C(C(=O)[O-])=C(C[n+]3ccccc3)CS[C@H]12)c1csc(N)n1)C(=O)O | broth dilution | ATCC25923 | 18 h | 1 µg/mL
CC(C)Oc1c(NC(=O)c2ccc(NC(=O)[C@H](CC(N)=O)NC(=O)c3ccc(NC(=O)c4ccccc4[N+](=O)[O-])cc3)cc2)ccc(C(=O)Nc2ccc(C(=O)O)cc2)c1O |  | ATCC29213 |  | > 64 µg/mL
Oc1ccc(Br)cc1-c1nc2ccccc2[nH]1 | broth dilution | ATCC29213 MSSA |  | 64 µg/mL
